Test results as given in ChEMBL document CHEMBL5058577, “EUbOPEN Chemogenomics Library 2 (Multiplex)” (2022).

Tested on: Fibroblast
Test: Multiplex assay against human fibroblast
Assay type: toxicity, cell-based
Outline: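 Tubulin, mitochondrial-mass and membrane-permeability phenotypes are per cents of healthy-nucleus cells. Cells were gated by CellPathfinder machine learning into Hoechst high-intensity objects or normal cells, normal cells into healthy, pyknosed or fragmented nuclei, and pyknosed cells into mitotic or apoptotic. Before that, live cells stained at seeding with Hoechst33342, BioTracker Green Microtubule Cytoskeleton Dye, MitoTracker Red and Annexin V Alexa Fluor 680 were imaged on a CQ1 microscope at 37°C and 5% CO2 after compound addition.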

[1] = 12 h, 1 µM, compound concentration 1 uM, replicate 1
[2] = 12 h, 1 µM, compound concentration 1 uM, replicate 2
[3] = 12 h, 10 µM, compound concentration 10 uM, replicate 1
[4] = 12 h, 10 µM, compound concentration 10 uM, replicate 2
[5] = 24 h, 1 µM, compound concentration 1 uM, replicate 1
[6] = 24 h, 1 µM, compound concentration 1 uM, replicate 2
[7] = 24 h, 10 µM, compound concentration 10 uM, replicate 1
[8] = 24 h, 10 µM, compound concentration 10 uM, replicate 2
[9] = 48 h, 1 µM, compound concentration 1 uM, replicate 1
[10] = 48 h, 1 µM, compound concentration 1 uM, replicate 2
[11] = 48 h, 10 µM, compound concentration 10 uM, replicate 1
[12] = 48 h, 10 µM, compound concentration 10 uM, replicate 2

CN1CCN2c3ncccc3Cc3ccccc3C2C1 (stereo not given) [MIRTAZAPINE]
Population Apoptotic (%) [1]: 44%
Population Fragmented Nuclei (%) [1]: 10%
Population Healthy Nuclei (%) [1]: 77%
Population Hoechst High Intensity Objects (%) [1]: 3%
Population Membrane Permeable-Phenotype (%) [1]: 0%
Population Mitochondria Different-Phenotype (%) [1]: 6%
Population Mitotic Cells (%) [1]: 56%
Population Normal (%) [1]: 96%
Population Pyknosed Nuclei (%) [1]: 12%
Population Tubulin-Different-Phenotype (%) [1]: 24%
Total Cell Count [1]: 213
Population Apoptotic (%) [2]: 33%
Population Fragmented Nuclei (%) [2]: 24%
Population Healthy Nuclei (%) [2]: 47%
Population Membrane Permeable-Phenotype (%) [2]: 4%
Population Mitochondria Different-Phenotype (%) [2]: 5%
Population Mitotic Cells (%) [2]: 66%
Population Pyknosed Nuclei (%) [2]: 27%
Population Tubulin-Different-Phenotype (%) [2]: 45%
Total Cell Count [2]: 156
Population Apoptotic (%) [3]: 44%
Population Fragmented Nuclei (%) [3]: 19%
Population Healthy Nuclei (%) [3]: 69%
Population Hoechst High Intensity Objects (%) [3]: 1%
Population Membrane Permeable-Phenotype (%) [3]: 0%
Population Mitochondria Different-Phenotype (%) [3]: 8%
Population Mitotic Cells (%) [3]: 55%
Population Normal (%) [3]: 98%
Population Pyknosed Nuclei (%) [3]: 10%
Population Tubulin-Different-Phenotype (%) [3]: 30%
Total Cell Count [3]: 168
Population Apoptotic (%) [4]: 28%
Population Fragmented Nuclei (%) [4]: 27%
Population Healthy Nuclei (%) [4]: 40%
Population Hoechst High Intensity Objects (%) [4]: 6%
Population Membrane Permeable-Phenotype (%) [4]: 16%
Population Mitochondria Different-Phenotype (%) [4]: 7%
Population Mitotic Cells (%) [4]: 71%
Population Normal (%) [4]: 93%
Population Pyknosed Nuclei (%) [4]: 32%
Population Tubulin-Different-Phenotype (%) [4]: 60%
Total Cell Count [4]: 140
Population Apoptotic (%) [5]: 47%
Population Fragmented Nuclei (%) [5]: 7%
Population Healthy Nuclei (%) [5]: 82%
Population Hoechst High Intensity Objects (%) [5]: 5%
Population Membrane Permeable-Phenotype (%) [5]: 0%
Population Mitochondria Different-Phenotype (%) [5]: 5%
Population Mitotic Cells (%) [5]: 52%
Population Normal (%) [5]: 94%
Population Pyknosed Nuclei (%) [5]: 10%
Population Tubulin-Different-Phenotype (%) [5]: 31%
Total Cell Count [5]: 201
Population Apoptotic (%) [6]: 48%
Population Fragmented Nuclei (%) [6]: 26%
Population Healthy Nuclei (%) [6]: 50%
Population Hoechst High Intensity Objects (%) [6]: 0%
Population Membrane Permeable-Phenotype (%) [6]: 10%
Population Mitochondria Different-Phenotype (%) [6]: 10%
Population Mitotic Cells (%) [6]: 51%
Population Normal (%) [6]: 99%
Population Pyknosed Nuclei (%) [6]: 23%
Population Tubulin-Different-Phenotype (%) [6]: 36%
Total Cell Count [6]: 153
Population Apoptotic (%) [7]: 50%
Population Fragmented Nuclei (%) [7]: 19%
Population Healthy Nuclei (%) [7]: 72%
Population Hoechst High Intensity Objects (%) [7]: 4%
Population Membrane Permeable-Phenotype (%) [7]: 0%
Population Mitochondria Different-Phenotype (%) [7]: 9%
Population Mitotic Cells (%) [7]: 50%
Population Normal (%) [7]: 95%
Population Pyknosed Nuclei (%) [7]: 7%
Population Tubulin-Different-Phenotype (%) [7]: 30%
Total Cell Count [7]: 186
Population Apoptotic (%) [8]: 46%
Population Fragmented Nuclei (%) [8]: 29%
Population Healthy Nuclei (%) [8]: 46%
Population Hoechst High Intensity Objects (%) [8]: 5%
Population Membrane Permeable-Phenotype (%) [8]: 15%
Population Mitochondria Different-Phenotype (%) [8]: 1%
Population Mitotic Cells (%) [8]: 53%
Population Normal (%) [8]: 94%
Population Pyknosed Nuclei (%) [8]: 23%
Population Tubulin-Different-Phenotype (%) [8]: 68%
Total Cell Count [8]: 136
Population Apoptotic (%) [9]: 60%
Population Fragmented Nuclei (%) [9]: 15%
Population Healthy Nuclei (%) [9]: 73%
Population Hoechst High Intensity Objects (%) [9]: 7%
Population Membrane Permeable-Phenotype (%) [9]: 0%
Population Mitochondria Different-Phenotype (%) [9]: 4%
Population Mitotic Cells (%) [9]: 39%
Population Normal (%) [9]: 92%
Population Pyknosed Nuclei (%) [9]: 11%
Population Tubulin-Different-Phenotype (%) [9]: 31%
Total Cell Count [9]: 213
Population Apoptotic (%) [10]: 50%
Population Fragmented Nuclei (%) [10]: 36%
Population Healthy Nuclei (%) [10]: 45%
Population Hoechst High Intensity Objects (%) [10]: 2%
Population Membrane Permeable-Phenotype (%) [10]: 11%
Population Mitochondria Different-Phenotype (%) [10]: 12%
Population Mitotic Cells (%) [10]: 50%
Population Normal (%) [10]: 97%
Population Pyknosed Nuclei (%) [10]: 17%
Population Tubulin-Different-Phenotype (%) [10]: 56%
Total Cell Count [10]: 161
Population Apoptotic (%) [11]: 66%
Population Fragmented Nuclei (%) [11]: 17%
Population Healthy Nuclei (%) [11]: 73%
Population Hoechst High Intensity Objects (%) [11]: 5%
Population Membrane Permeable-Phenotype (%) [11]: 0%
Population Mitochondria Different-Phenotype (%) [11]: 9%
Population Mitotic Cells (%) [11]: 33%
Population Normal (%) [11]: 94%
Population Pyknosed Nuclei (%) [11]: 9%
Population Tubulin-Different-Phenotype (%) [11]: 36%
Total Cell Count [11]: 176
Population Apoptotic (%) [12]: 33%
Population Fragmented Nuclei (%) [12]: 46%
Population Healthy Nuclei (%) [12]: 41%
Population Hoechst High Intensity Objects (%) [12]: 2%
Population Membrane Permeable-Phenotype (%) [12]: 8%
Population Mitochondria Different-Phenotype (%) [12]: 2%
Population Mitotic Cells (%) [12]: 66%
Population Normal (%) [12]: 97%
Population Pyknosed Nuclei (%) [12]: 12%
Population Tubulin-Different-Phenotype (%) [12]: 60%
Total Cell Count [12]: 120
